Test system: U2OS
Assay: Multiplex assay against U2OS
Assay type: toxicity, cell-based
Settings: human
In short: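 Hoechst33342, BioTracker Green Microtubule Cytoskeleton Dye, MitoTracker Red and Annexin V Alexa Fluor 680 were added to live cells at seeding, and imaging on a CQ1 microscope at 37°C and 5% CO2 followed compound addition. Gating by CellPathfinder machine learning separated cells into Hoechst high-intensity objects or normal cells, then normal cells into healthy, pyknosed or fragmented nuclei, then pyknosed cells into mitotic or apoptotic. Per cents of healthy-nucleus cells are reported for the tubulin, mitochondrial-mass and membrane-permeability phenotypes.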

[1] = 12 h, 1 µM, compound concentration 1 uM, replicate 1
[2] = 12 h, 1 µM, compound concentration 1 uM, replicate 2
[3] = 12 h, 10 µM, compound concentration 10 uM, replicate 1
[4] = 12 h, 10 µM, compound concentration 10 uM, replicate 2
[5] = 24 h, 1 µM, compound concentration 1 uM, replicate 1
[6] = 24 h, 1 µM, compound concentration 1 uM, replicate 2
[7] = 24 h, 10 µM, compound concentration 10 uM, replicate 1
[8] = 24 h, 10 µM, compound concentration 10 uM, replicate 2
[9] = 48 h, 1 µM, compound concentration 1 uM, replicate 1
[10] = 48 h, 1 µM, compound concentration 1 uM, replicate 2
[11] = 48 h, 10 µM, compound concentration 10 uM, replicate 1
[12] = 48 h, 10 µM, compound concentration 10 uM, replicate 2

## CC(=O)Nc1cccc2c1c(Sc1ccc(Cl)cc1)c(C)n2CC(=O)O [AZD1981]
[1]
  Population Apoptotic (%): 68%
  Population Fragmented Nuclei (%): 24%
  Population Healthy Nuclei (%): 68%
  Population Hoechst High Intensity Objects (%): 3%
  Population Membrane Permeable-Phenotype (%): 3%
  Population Mitochondria Different-Phenotype (%): 0%
  Population Mitotic Cells (%): 31%
  Population Normal (%): 96%
  Population Pyknosed Nuclei (%): 6%
  Population Tubulin-Different-Phenotype (%): 2%
  Total Cell Count: 253
[2]
  Population Apoptotic (%): 83%
  Population Fragmented Nuclei (%): 16%
  Population Healthy Nuclei (%): 76%
  Population Hoechst High Intensity Objects (%): 1%
  Population Membrane Permeable-Phenotype (%): 6%
  Population Mitochondria Different-Phenotype (%): 1%
  Population Mitotic Cells (%): 16%
  Population Normal (%): 98%
  Population Pyknosed Nuclei (%): 7%
  Population Tubulin-Different-Phenotype (%): 3%
  Total Cell Count: 82
[3]
  Population Apoptotic (%): 83%
  Population Fragmented Nuclei (%): 25%
  Population Healthy Nuclei (%): 66%
  Population Hoechst High Intensity Objects (%): 2%
  Population Membrane Permeable-Phenotype (%): 8%
  Population Mitochondria Different-Phenotype (%): 0%
  Population Mitotic Cells (%): 16%
  Population Normal (%): 97%
  Population Pyknosed Nuclei (%): 7%
  Population Tubulin-Different-Phenotype (%): 1%
  Total Cell Count: 231
[4]
  Population Apoptotic (%): 80%
  Population Fragmented Nuclei (%): 19%
  Population Healthy Nuclei (%): 76%
  Population Hoechst High Intensity Objects (%): 3%
  Population Membrane Permeable-Phenotype (%): 10%
  Population Mitochondria Different-Phenotype (%): 3%
  Population Mitotic Cells (%): 20%
  Population Normal (%): 96%
  Population Pyknosed Nuclei (%): 4%
  Population Tubulin-Different-Phenotype (%): 5%
  Total Cell Count: 122
[5]
  Population Apoptotic (%): 91%
  Population Fragmented Nuclei (%): 25%
  Population Healthy Nuclei (%): 66%
  Population Hoechst High Intensity Objects (%): 2%
  Population Membrane Permeable-Phenotype (%): 5%
  Population Mitochondria Different-Phenotype (%): 1%
  Population Mitotic Cells (%): 8%
  Population Normal (%): 97%
  Population Pyknosed Nuclei (%): 8%
  Population Tubulin-Different-Phenotype (%): 3%
  Total Cell Count: 289
[6]
  Population Apoptotic (%): 50%
  Population Fragmented Nuclei (%): 16%
  Population Healthy Nuclei (%): 82%
  Population Hoechst High Intensity Objects (%): 0%
  Population Membrane Permeable-Phenotype (%): 4%
  Population Mitochondria Different-Phenotype (%): 3%
  Population Mitotic Cells (%): 50%
  Population Normal (%): 100%
  Population Pyknosed Nuclei (%): 1%
  Population Tubulin-Different-Phenotype (%): 0%
  Total Cell Count: 106
[7]
  Population Apoptotic (%): 88%
  Population Fragmented Nuclei (%): 23%
  Population Healthy Nuclei (%): 66%
  Population Hoechst High Intensity Objects (%): 0%
  Population Membrane Permeable-Phenotype (%): 6%
  Population Mitochondria Different-Phenotype (%): 2%
  Population Mitotic Cells (%): 11%
  Population Normal (%): 99%
  Population Pyknosed Nuclei (%): 9%
  Population Tubulin-Different-Phenotype (%): 2%
  Total Cell Count: 266
[8]
  Population Apoptotic (%): 100%
  Population Fragmented Nuclei (%): 14%
  Population Healthy Nuclei (%): 77%
  Population Membrane Permeable-Phenotype (%): 3%
  Population Mitochondria Different-Phenotype (%): 4%
  Population Mitotic Cells (%): 0%
  Population Pyknosed Nuclei (%): 8%
  Population Tubulin-Different-Phenotype (%): 0%
  Total Cell Count: 125
[9]
  Population Apoptotic (%): 91%
  Population Fragmented Nuclei (%): 16%
  Population Healthy Nuclei (%): 74%
  Population Hoechst High Intensity Objects (%): 1%
  Population Membrane Permeable-Phenotype (%): 6%
  Population Mitochondria Different-Phenotype (%): 2%
  Population Mitotic Cells (%): 8%
  Population Normal (%): 98%
  Population Pyknosed Nuclei (%): 9%
  Population Tubulin-Different-Phenotype (%): 4%
  Total Cell Count: 375
[10]
  Population Apoptotic (%): 81%
  Population Fragmented Nuclei (%): 9%
  Population Healthy Nuclei (%): 82%
  Population Hoechst High Intensity Objects (%): 3%
  Population Mitochondria Different-Phenotype (%): 0%
  Population Mitotic Cells (%): 18%
  Population Normal (%): 96%
  Population Pyknosed Nuclei (%): 7%
  Population Tubulin-Different-Phenotype (%): 1%
  Total Cell Count: 144
[11]
  Population Apoptotic (%): 100%
  Population Fragmented Nuclei (%): 18%
  Population Healthy Nuclei (%): 75%
  Population Hoechst High Intensity Objects (%): 2%
  Population Membrane Permeable-Phenotype (%): 7%
  Population Mitochondria Different-Phenotype (%): 2%
  Population Mitotic Cells (%): 0%
  Population Normal (%): 97%
  Population Pyknosed Nuclei (%): 5%
  Population Tubulin-Different-Phenotype (%): 4%
  Total Cell Count: 366
[12]
  Population Apoptotic (%): 85%
  Population Fragmented Nuclei (%): 14%
  Population Healthy Nuclei (%): 73%
  Population Hoechst High Intensity Objects (%): 1%
  Population Mitochondria Different-Phenotype (%): 4%
  Population Mitotic Cells (%): 15%
  Population Normal (%): 98%
  Population Pyknosed Nuclei (%): 11%
  Total Cell Count: 171
